Results from ChEMBL document CHEMBL4138070, “Synthesis and biological evaluation of (-)-kunstleramide and its derivatives” (Medchemcomm, 2017).

Key:
Format in all cases: functional, cell-based
A549 = assay: Antiproliferative activity in human A549 cells assessed as reduction in cell number incubated for 48 hrs by SRB assay; conditions: A549, 48 h
Method in brief: (§1)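 Cell lines from ATCC, kept in DMEM with 10% FBS and 1% penicillin–streptomycin at 37 °C under 5% CO2. Seeded from 5×10^4 cells/ml suspension, grown 24 h, then treated with 1, 10, 50 and 100 μM for 48 h. Fixed with cold 10% TCA 1 h at 4 °C, stained with 0.057% SRB, dye dissolved in 10 mM Tris, read at 510 nm. IC50 is 50% cell-number decrease versus untreated control, from regression.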

HeLa = assay: Antiproliferative activity in human HeLa cells assessed as reduction in cell number incubated for 48 hrs by SRB assay; method in brief: as §1
MCF7 = assay: Antiproliferative activity in human MCF7 cells assessed as reduction in cell number incubated for 48 hrs by SRB assay; conditions: MCF7, 48 h; method in brief: as §1
IMR-32 = assay: Antiproliferative activity in human IMR32 cells assessed as reduction in cell number incubated for 48 hrs by SRB assay; conditions: IMR-32, 48 h; method in brief: as §1

Row | SMILES | IC50 (A549) [µM] | IC50 (HeLa) [µM] | IC50 (MCF7) [µM] | IC50 (IMR-32) [µM]
1 | COc1ccc(C[C@@H](O)/C=C/C=C/C(=O)N2CCCC2)cc1OC | 24.4 | 14.1 | 26.2 | 12
2 | COc1ccc(C[C@@H](O)/C=C/C=C/C(=O)N2CCN(c3ncccn3)CC2)cc1OC | 9.92 | 12.6 | 14.7 | 10.8
3 | COc1ccc(C[C@@H](O)/C=C/C=C/C(=O)NCc2cc(OC)c(OC)c(OC)c2)cc1OC | 19.2 | 10.7 | 15.3 | 13.4
4 | COc1ccc(C[C@@H](O)/C=C/C=C/C(=O)N2CCCCC2)cc1OC | 16.4 | 14.1 | 39.5 | 11
5 | COc1ccc(C[C@@H](O)/C=C/C=C/C(=O)N2CCN(c3ccccn3)CC2)cc1OC | 8.13 | 23.6 | 23.6 | 11.1
6 | COc1ccc(C[C@@H](O)/C=C/C=C/C(=O)NCc2ccccc2)cc1OC | 17.1 | 12.9 | 33.6 | 16.6
7 | CCN1CCN(C(=O)/C=C/C=C/[C@H](O)Cc2ccc(OC)c(OC)c2)CC1 | 15.7 | 11.7 | 11.5 | 10.8
8 | COc1ccc(C[C@@H](O)/C=C/C=C/C(=O)N2CCN(Cc3ccc4c(c3)OCO4)CC2)cc1OC | 7.58 | 8.25 | 12.3 | 8.23
9 | COc1ccc(C[C@@H](O)/C=C/C=C/C(=O)NCc2ccc(Cl)cc2)cc1OC | 16.5 | 13.4 | 18.1 | 15.7
10 | COc1ccc(C[C@@H](O)/C=C/C=C/C(=O)N2CCSCC2)cc1OC | 18 | 20.6 | 20.2 | 16.1
11 | COc1ccc(C[C@@H](O)/C=C/C=C/C(=O)N2CCN(C)CC2)cc1OC | 22.2 | 16.5 | 17.1 | 18.9
12 | COc1ccc(C[C@@H](O)/C=C/C=C/C(=O)N2CCN(c3ccccc3)CC2)cc1OC | 14.2 | 9.75 | 12 | 9.43
13 | COc1ccc(CNC(=O)/C=C/C=C/[C@H](O)Cc2ccc(OC)c(OC)c2)cc1 | 16.8 | 9.45 | 26.6 | 17.4
14 | COc1ccc(C[C@@H](O)/C=C/C=C/C(=O)N2CCOCC2)cc1OC | 17.9 | 16.4 | 16.2 | 20.4
15 | CCNC(=O)/C=C/C=C/[C@H](O)Cc1ccc(OC)c(OC)c1 | 13.8 | 14.6 | 12.9 | 9.43
16 | COc1ccc(C[C@@H](O)/C=C/C=C/C(=O)N2CCN(C(c3ccccc3)c3ccccc3)CC2)cc1OC | 10.6 | 10.5 | 12.5 | 11.9
17 | COc1ccc(/C=C\c2cc(OC)c(OC)c(OC)c2)cc1O [COMBRETASTATIN A4] | 6.45 | 5.36 | 4.63 | 5.72
18 | O=C(/C=C/C=C/c1ccc2c(c1)OCO2)N1CCCCC1 [PIPERINE] | 11.9 | 19.2 | 13 | 10.2
